This note sets out measurements from ChEMBL document CHEMBL1148599, “Antitumor benzothiazoles. 26.(1) 2-(3,4-dimethoxyphenyl)-5-fluorobenzothiazole (GW 610, NSC 721648), a simple fluorinated 2-arylbenzothiazole, shows potent and selective inhibitory activity against lung, colon, and breast cancer cell lines” (2006).

Active and inactive are the calls of the source. The rule behind the calls is not given here.

Assay [1] deals with HCC 2998. Put plainly: Antiproliferative activity against human colon cancer cell line HCC2998. Type of assay: functional. The method, boiled down:
(§1)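 Cells kept in RPMI 1640 with 2 mM L-glutamine and 10% FCS at 37 °C, 5% CO2. Seeded 5 × 10³/well, left 24 h to adhere, then exposed 72 h to 0.1 nM–100 µM final (DMSO stocks diluted in medium, n = 8). MTT 400 µg/mL final added at dosing and at 72 h, 4 h at 37 °C. Formazan dissolved in DMSO:glycine pH 10.5, A550 read. GI50 from triplicate tests.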

The test system of assay [2] is MCF7. Put plainly: Antiproliferative activity against human breast cancer cell line MCF7. It counts as functional. The method in brief: as §1
Assay [3] has as its system MDA-MB-468. Put plainly: Antiproliferative activity against human breast cancer cell line MDA468. Type of assay: functional. The method in brief:
as §1

Assay [4] has as its system KM12. Briefly: Antiproliferative activity against human colon cancer cell line KM12. It counts as functional. The method, boiled down: as §1
Assay [5] has as its system MDA-MB-468. Briefly: Ability to induce CYP1A1 protein expression in […] human breast cancer cell line MDA468. Type of assay: functional, cell-based. The method, boiled down:
(§2)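 Whole-cell lysates from untreated cultures and from cells exposed 24 h to 10 nM–10 µM compound. Protein-normalized samples heated 95 °C 5 min, run on 10% SDS-PAGE and electroblotted to PVDF. Probed with polyclonal anti-human CYP1A1/1A2 antiserum and an alkaline phosphatase secondary, developed with BCIP/NBT. Recombinant CYP1A1 served as positive control for the 52 kDa band.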

For assay [6], the system named is MCF7. Briefly: Ability to induce CYP1A1 protein expression in […] human breast cancer cell line MCF7. It counts as functional, cell-based. The method in brief:
as §2

In assay [7] the test system is KM12. Briefly: Ability to induce CYP1A1 protein expression in sensitive human colon cancer cell line KM12. Type of assay: functional, cell-based. The method in brief:
as §2

Assay [8] deals with HCC 2998. Put plainly: Ability to induce CYP1A1 protein expression in sensitive human colon cancer cell line HCC2998. Type of assay: functional, cell-based. The method, boiled down:
as §2

As a reminder, the GI50 is the concentration at which growth is held to half of that of the control. Turning to `COc1cc(-c2nc3cc(F)ccc3s2)cc(OC)c1OC`, the concentration for 50% growth inhibition (GI50) worked out at 21100 nM with HCC 2998 [1], 1.9 nM in the assay on MCF7 [2], 2.1 nM in the assay on MDA-MB-468 [3] and 13000 nM in the assay on KM12 [4].
On to `Cc1cc(-c2nc3ccccc3s2)ccc1N`, for which the GI50 is more than 100000 nM in the assay on HCC 2998 [1], less than 0.1 nM with MDA-MB-468 [3] and more than 100000 nM with KM12 [4].
In the case of `COc1ccc(-c2nc3cc(F)ccc3s2)cc1Cl`, the GI50 in the assay on HCC 2998 [1] stood at 2500 nM; with MCF7 [2], 760 nM; in the assay with MDA-MB-468 [3], 480 nM; in the assay with KM12 [4] it was 7050 nM.
Taken in the same sequence, the figures for `CCOc1cc(-c2nc3cc(F)ccc3s2)ccc1OC` were 3320 nM, 80 nM, 92 nM and 5420 nM.
Take `Fc1ccc2sc(-c3ccc4c(c3)OCO4)nc2c1`: the 50% growth inhibitory concentration (GI50) with HCC 2998 [1] was 22300 nM; in the assay on MCF7 [2] it was 20700 nM; with MDA-MB-468 [3], 570 nM; with KM12 [4], 25100 nM. The result in the assay with MDA-MB-468 [5] and in the assay with MCF7 [6] was Active.
`COc1ccc(-c2nc3ccc(F)cc3s2)cc1OC`: the GI50 in the assay on HCC 2998 [1] worked out at 6210 nM; in the assay with MCF7 [2], 62 nM; in the assay on MDA-MB-468 [3], 5 nM; with KM12 [4], 24100 nM.
Taken in the same sequence, the figures for `c1ccc2sc(-c3ccc4c(c3)OCO4)nc2c1` were 68300 nM, 57800 nM, 800 nM and 98600 nM.
Regarding `COc1ccc(-c2nc3ccccc3s2)cc1OC`, the concentration for 50% growth inhibition (GI50) was determined as 42500 nM in the assay on HCC 2998 [1], 52700 nM in the assay on MCF7 [2], 530 nM with MDA-MB-468 [3] and 74200 nM with KM12 [4]. Further, the result in the assay with MDA-MB-468 [5] and with MCF7 [6] was Active.
Consider `COc1cc(OC)cc(-c2nc3cc(F)ccc3s2)c1`, for which the GI50 was 5210 nM with HCC 2998 [1], 1230 nM with MCF7 [2], 310 nM with MDA-MB-468 [3] and 7550 nM in the assay on KM12 [4].
For `COc1ccc(-c2nc3cc(F)ccc3s2)cc1C` the same measures were 540 nM, 48 nM, 58 nM and 18600 nM.
Take `COc1cc(-c2nc3cc(F)ccc3s2)cc(O)c1OC`: the GI50 came to 6490 nM in the assay with HCC 2998 [1], 653 nM in the assay on MCF7 [2], 88 nM in the assay with MDA-MB-468 [3] and 47500 nM in the assay on KM12 [4].
Taken in the same sequence, the figures for `COc1ccc(-c2nc3cc(Br)ccc3s2)cc1OC` were 20000 nM, 13600 nM, 770 nM and 65200 nM.
Taken in the same sequence, the figures for `COc1ccc(-c2nc3cc(Cl)ccc3s2)cc1OC` were 4880 nM, 27900 nM, 1000 nM and 12400 nM.
For `COc1ccc(-c2nc3cc(F)ccc3s2)cc1O` the same measures were 7600 nM, 500 nM, 50 nM and 18400 nM.
For the compound `Oc1ccc(-c2nc3cc(F)ccc3s2)cc1O`, the GI50 is 1640 nM in the assay with HCC 2998 [1], 720 nM in the assay on MCF7 [2], 190 nM in the assay with MDA-MB-468 [3] and 13000 nM in the assay on KM12 [4].
For `COc1ccc(-c2nc3cc(F)ccc3s2)cc1`, the GI50 in the assay on HCC 2998 [1] is 12400 nM; in the assay with MCF7 [2], 490 nM; in the assay with MDA-MB-468 [3], 330 nM; with KM12 [4] it was 24600 nM.
Taken in the same sequence, the figures for `COCOc1ccc(-c2nc3cc(F)ccc3s2)cc1OC` were 53500 nM, 65 nM, 48 nM and 19200 nM.
For `COc1ccc(-c2nc3cc(F)ccc3s2)cc1I` the same measures were 940 nM, 820 nM, 360 nM and 6900 nM.
Taken in the same sequence, the figures for `COc1ccc(-c2nc3cc(F)ccc3s2)cc1Br` were 3450 nM, 850 nM, 420 nM and 6700 nM.
As for `Oc1ccc(-c2nc3ccccc3s2)cc1O`, the 50% growth inhibitory concentration (GI50) with HCC 2998 [1] came out at 6990 nM; in the assay on MCF7 [2], 2190 nM; in the assay with MDA-MB-468 [3], 220 nM; in the assay with KM12 [4], 15600 nM.
For `COc1ccc(-c2nc3cc(F)ccc3s2)cc1F` the same measures were 13700 nM, 870 nM, 640 nM and 20600 nM.
Turning to `Cc1cc(-c2nc3cc(F)ccc3s2)ccc1N`, the 50% growth inhibitory concentration (GI50) is more than 100000 nM in the assay with HCC 2998 [1], less than 0.1 nM in the assay on MDA-MB-468 [3] and more than 100000 nM in the assay with KM12 [4].
`COc1ccc(-c2nc3cc(F)ccc3s2)c(OC)c1OC`: the 50% growth inhibitory concentration (GI50) is 37 nM in the assay on HCC 2998 [1], 23 nM in the assay on MCF7 [2], 120 nM in the assay on MDA-MB-468 [3] and 14200 nM in the assay with KM12 [4].
Regarding `COc1ccc(-c2nc3cc(F)ccc3s2)cc1OC`, the result with MDA-MB-468 [5] and in the assay on MCF7 [6] was Active. Besides, the 50% growth inhibitory concentration (GI50) in the assay with MDA-MB-468 [3] is less than 0.1 nM; in the assay on KM12 [4], 290 nM. Further, the result in the assay on KM12 [7] and in the assay with HCC 2998 [8] was inactive.
Turning to `CCOc1ccc(-c2nc3cc(F)ccc3s2)cc1OCC`, the values for the GI50 with MDA-MB-468 [3] and in the assay with KM12 [4] were 55 nM and 38500 nM, respectively.
For `COc1cc(-c2nc3cc(F)ccc3s2)ccc1O`, the GI50 amounted to 1040 nM in the assay with HCC 2998 [1], 750 nM with MCF7 [2], 170 nM with MDA-MB-468 [3] and 47300 nM in the assay on KM12 [4].
For `COc1ccc(-c2nc3c(F)cccc3s2)cc1OC` the same measures were 1060 nM, 5 nM, 5 nM and 850 nM.
